Measurements: ChEMBL document CHEMBL1141147, “Development of dual-acting benzofurans for thromboxane A2 receptor antagonist and prostacyclin receptor agonist: synthesis, structure-activity relationship, and evaluation of benzofuran derivatives” (J Med Chem, 2005)

Key:
Thromboxane A2 receptor = molecular target: T1, Thromboxane A2 receptor (Homo sapiens, UniProt P21731); test: Inhibition of [3H]SQ-29,548 binding to thromboxane A2 receptors (TP) of human platelet membrane
T1 sequence (P21731 whole entry): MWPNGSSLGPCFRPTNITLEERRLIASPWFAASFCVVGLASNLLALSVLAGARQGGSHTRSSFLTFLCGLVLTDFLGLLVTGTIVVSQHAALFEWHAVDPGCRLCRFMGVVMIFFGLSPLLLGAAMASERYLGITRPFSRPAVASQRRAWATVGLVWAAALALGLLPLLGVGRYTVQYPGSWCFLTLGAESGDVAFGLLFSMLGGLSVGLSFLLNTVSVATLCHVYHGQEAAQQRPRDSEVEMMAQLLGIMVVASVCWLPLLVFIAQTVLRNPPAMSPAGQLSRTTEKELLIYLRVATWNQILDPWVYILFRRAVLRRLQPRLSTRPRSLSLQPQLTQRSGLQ
In short: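 Washed human platelets from citrated, indomethacin-treated blood were freeze-thawed three times. Membranes were pelleted at 40000g and used at 10 μg protein in 50 mM Tris, 5 mM MgCl₂, pH 7.4. They were incubated with [³H]SQ-29548 and compound for 30 min at 25 °C, then filtered on GF/C and counted by scintillation. Nonspecific binding was set with 10 μM SQ-29548. Ki = IC50/(1 + L/Kd).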

Prostacyclin receptor = Prostacyclin receptor (Homo sapiens, UniProt P43119); test: Inhibition of [3H]APS-314d binding to prostacyclin receptors (IP) of human platelet membrane
In short: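 Human platelet membranes (10 μg protein; freeze-thawed washed platelets, 40000g pellet) in 50 mM Tris, 5 mM MgCl₂, pH 7.4 were incubated with [³H]APS-314d sodium and compound for 60 min at 4 °C. Bound ligand was separated by GF/C filtration and counted by liquid scintillation. Nonspecific binding was set with 10 μM APS-314d sodium. Ki was derived from IC50 via the Cheng–Prusoff form.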

Homo sapiens [1] = species: Homo sapiens; test: Inhibition of U-46,619 (2 uM) induced platelet aggregation in human platelet rich plasma; assay type: functional, organism-based
In short: (§1)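 Human volunteer blood was citrated 9:1 with 3.8% sodium citrate and spun at 90–140g for 10 min at room temperature to give PRP; platelet-poor plasma came from a 1400g spin and set 100% aggregation. PRP was preincubated 1 min with compound at various concentrations, then stimulated. Light transmission was recorded for 5 min. Percent inhibition was taken against vehicle, N = 3; IC50 is 50% inhibition.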

Homo sapiens [2] = species: Homo sapiens; test: Inhibition of ADP (5 uM) induced platelet aggregation in human platelet rich plasma; assay type: functional, organism-based; in short: as §1
Homo sapiens [3] = species: Homo sapiens; test: Inhibition of U-46,619 (4 uM) induced platelet aggregation in human platelet rich plasma; assay type: functional, organism-based
Monkey [4] = test: Ex vivo inhibition of platelet aggregation induced by ADP (5 uM) in cynomolgus monkey platelet rich plasma; assay type: functional, organism-based; conditions: Cercopithecidae
Monkey [5] = test: Ex vivo inhibition of platelet aggregation induced by ADP (10 uM) in cynomolgus monkey platelet rich plasma; conditions: Cercopithecidae

Prostacyclin receptor, sequence (P43119 whole entry): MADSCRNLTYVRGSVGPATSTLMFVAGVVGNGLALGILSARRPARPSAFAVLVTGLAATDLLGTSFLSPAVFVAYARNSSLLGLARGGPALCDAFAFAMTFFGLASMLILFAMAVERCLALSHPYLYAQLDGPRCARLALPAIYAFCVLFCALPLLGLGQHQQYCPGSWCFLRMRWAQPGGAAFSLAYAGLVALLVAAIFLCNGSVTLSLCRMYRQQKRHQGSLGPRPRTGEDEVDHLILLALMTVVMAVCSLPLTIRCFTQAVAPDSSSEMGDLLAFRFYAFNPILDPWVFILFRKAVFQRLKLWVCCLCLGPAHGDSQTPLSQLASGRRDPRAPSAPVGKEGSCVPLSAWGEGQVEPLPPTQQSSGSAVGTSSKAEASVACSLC

Structure (SMILES) | Ki (Thromboxane A2 receptor) [nM] | Ki (Prostacyclin receptor) [nM] | IC50 (Homo sapiens [1]) [nM] | IC50 (Homo sapiens [2]; Homo sapiens, Plasma) [µM] | IC50 (Homo sapiens [3]) [nM] | IC50 (Homo sapiens [2]) [µM] | IC50 (Monkey [4]) [µM] | IC50 (Monkey [5]) [nM]
CCCC(SCCc1c(CO)oc2c(OCC(=O)O)cccc12)(c1ccccc1)c1ccccc1 | > 5900 | > 2300 | 56000 | > 100 |  |  |  | 
O=C(O)COc1cccc2c(CCCSC(c3ccccc3)c3ccccc3)coc12 | 3100 | 270 | 1600 | 1.9 |  |  |  | 
CC(SCCc1c(CO)oc2c(OCC(=O)O)cccc12)(c1ccccc1)c1ccccc1 [listing 1 of 2 here] | 4.5 | 530 | 170 |  |  | 2.2 |  | 
CC(SCCc1c(CO)oc2c(OCC(=O)O)cccc12)(c1ccccc1)c1ccccc1 [listing 2 of 2 here] |  |  |  |  | 120 | 2.2 | 3.7 | 140
O=C(O)COc1cccc2c(CCCSCCC(c3ccccc3)c3ccccc3)coc12 | > 15000 | 2900 | > 100000 | > 100 |  |  |  | 
O=C(O)CCC/C=C\C[C@@H]1[C@H](CNNC(=O)Nc2ccccc2)[C@H]2CC[C@H]1O2 |  |  |  | > 10 | 21 |  |  | 
O=C(O)COc1cccc2c(CCSC(c3ccccc3)c3ccccc3)c(CO)oc12 | 88 | 750 | 460 | 3.3 |  |  |  | 
O=C(O)COc1cccc2c(CCSC(c3ccccc3)c3ccccc3)coc12 | 310 |  | 560 | 5.9 |  |  |  | 
O=C(O)COc1cccc2c(CSC(c3ccccc3)c3ccccc3)coc12 | 5100 | 4700 | > 100000 | > 100 |  |  |  | 

Results, then the compound that gave them:

Ki (Thromboxane A2 receptor) [nM] | Ki (Prostacyclin receptor) [nM] | IC50 (Homo sapiens [1]) [nM] | IC50 (Homo sapiens [2]; Homo sapiens, Plasma) [µM] | IC50 (Homo sapiens [3]) [nM] | IC50 (Homo sapiens [2]) [µM] | IC50 (Monkey [4]) [µM] | IC50 (Monkey [5]) [nM] | Structure (SMILES)
26 | 570 | 580 | 8.1 |  |  |  |  | CC(SCCc1coc2c(OCC(=O)O)cccc12)(c1ccccc1)c1ccccc1
 |  |  | 0.17 | 170 |  |  |  | O=C(O)COc1cccc2c1CCC=C2CCO/N=C(\c1ccccc1)c1cccnc1
180 | 3400 | 3800 | 56 |  |  |  |  | CCC(SCCc1c(CO)oc2c(OCC(=O)O)cccc12)(c1ccccc1)c1ccccc1
51 | > 10000 | 1700 | 7.9 |  |  |  |  | CC(c1ccccc1)(c1ccccc1)[S+]([O-])CCc1c(CO)oc2c(OCC(=O)O)cccc12 (stereo not given)
2500 | 680 | 17300 | 19.9 |  |  |  |  | O=C(O)COc1cccc2c(CSCC(c3ccccc3)c3ccccc3)coc12
72 | 5800 | 2900 | 9 |  |  |  |  | CC(SCCc1c(CCCO)oc2c(OCC(=O)O)cccc12)(c1ccccc1)c1ccccc1
> 10000 | 560 | 5400 | 5.2 |  |  |  |  | O=C(O)COc1cccc2c(CCSCCC(c3ccccc3)c3ccccc3)coc12
4.3 | 1900 | 310 | 3 |  |  |  |  | CC(c1ccccc1)(c1ccccc1)S(=O)(=O)CCc1c(CO)oc2c(OCC(=O)O)cccc12
 |  |  | 0.0076 | 5.7 |  |  |  | CC#CCC(C)[C@H](O)/C=C/[C@@H]1[C@H]2c3cccc(CCCC(=O)O)c3O[C@H]2C[C@H]1O (stereo not given in full) [BERAPROST SODIUM]
3100 | 80 | 510 | 0.73 |  |  |  |  | O=C(O)COc1cccc2c(CCSCC(c3ccccc3)c3ccccc3)coc12
150 | 760 | 520 | 1.5 |  |  |  |  | O=C(O)COc1cccc2c(CCSC(c3ccccc3)(c3ccccc3)C(F)(F)F)c(CO)oc12
3100 | 580 | 10000 | 12.8 |  |  |  |  | O=C(O)COc1cccc2c(CSCCC(c3ccccc3)c3ccccc3)coc12
> 15000 | 400 | 1400 | 1.7 |  |  |  |  | O=C(O)COc1cccc2c(CCCSCC(c3ccccc3)c3ccccc3)coc12
78 | 210 | 540 | 0.71 |  |  |  |  | CC(SCCc1c(CCO)oc2c(OCC(=O)O)cccc12)(c1ccccc1)c1ccccc1
